The source made the active and inactive calls. No cut-off for these calls is given here.
How the values were obtained:
[1] = test system: Candida albicans; assay: Antifungal activity against Candida albicans IMRU 3669 at 5 mg/ml by agar disk diffusion assay; format: functional; details: Candida albicans, IMRU 3669; read-out: DIZ
Procedure, shortened: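 Fungi maintained on Czapek's Dox agar; agar well diffusion with 1 cm wells and […] of each concentration (1, 2.5, 5 mg/mL) in DMF; inhibition zone diameter measured.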

[2] = test system: Hepatovirus A; assay: Antiviral activity against HAV infected african green monkey Vero cells at 10^-3 dilution of 5 mg/ml by plaque formation assay; format: functional
Procedure, shortened: (§1)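 Compound dilutions prepared from a 5 mg/mL DMSO stock, using the maximum non-toxic dilution for Vero cells over 3 days; 0.1 mL virus (10³) mixed with 0.1 mL compound for 1 h at room temperature; mixture inoculated onto washed Vero monolayers in 12-well plates and adsorbed at 37 °C; 2× MEM/agarose overlay applied; read-out % reduction in plaque count versus untreated virus control.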

[3] = test system: Human alphaherpesvirus 1; assay: Antiviral activity against HSV1 infected african green monkey Vero cells at 10^-3 dilution of 5 mg/ml by plaque formation assay; format: functional; procedure, shortened: as §1
[4] = test system: Coxsackievirus B4; assay: Antiviral activity against Coxsackievirus B4 infected african green monkey Vero cells at 10^-3 dilution of 5 mg/ml by plaque formation assay; format: functional; procedure, shortened: as §1
[5] = test system: Escherichia coli; assay: Antibacterial activity against Escherichia coli NCTC 10416 at 5 mg/ml by agar disk diffusion assay; format: functional; details: read-out: DIZ
[6] = test system: Salmonella typhi; assay: Antibacterial activity against Salmonella typhi NCIMB 9331 at 5 mg/ml by agar disk diffusion assay; format: functional, Salmonella enterica subsp. enterica serovar Typhi; details: Salmonella enterica, read-out: DIZ
[7] = test system: Bacillus subtilis; assay: Antibacterial activity against Bacillus subtilis NCTC 1040 at 5 mg/ml by agar disk diffusion assay; format: functional; details: read-out: DIZ
[8] = test system: Staphylococcus aureus; assay: Antibacterial activity against Staphylococcus aureus NCTC 7447 at 5 mg/ml by agar disk diffusion assay; format: functional; details: read-out: DIZ
[9] = test system: Aspergillus niger; assay: Antifungal activity against Aspergillus niger IMI 31726 at 5 mg/ml by agar disk diffusion assay; format: functional; details: read-out: DIZ

Structure (SMILES)	zone of inhibition at 5000 µg/mL [1]	Activity [2]	Activity [3]	Activity [4]	zone of inhibition at 5000 µg/mL [5]	zone of inhibition at 5000 µg/mL [6]	zone of inhibition at 5000 µg/mL [7]	zone of inhibition at 5000 µg/mL [8]	zone of inhibition at 5000 µg/mL [9]
N=C1C(=S)N(c2ccc(I)cc2)C(=O)N1c1ccc2c(c1)Cc1ccccc1-2	13 mm	50%	70%	50%	15 mm	17 mm	13.5 mm	13.5 mm	–
CCOc1ccc(N2C(=O)N(c3ccc4c(c3)Cc3ccccc3-4)C(=N)C2=S)cc1	15 mm	inactive	50%	inactive	17 mm	18 mm	17 mm	19 mm	20 mm

Reference: ChEMBL document CHEMBL1155362, “Synthesis, characterization and derivatization of some novel types of mono- and bis-imidazolidineiminothiones and imidazolidineiminodithiones with antitumor, antiviral, antibacterial and antifungal activities--part I” (Eur J Med Chem, 2009)
